Measurements taken from ChEMBL document CHEMBL3352416, “Discovery of carbohybrid-based 2-aminopyrimidine analogues as a new class of rapid-acting antimalarial agents using image-based cytological profiling assay” (J Med Chem, 2014).
pEC50: −log10 of the molar value.

System: Plasmodium falciparum
Experiment: Antimalarial activity against Plasmodium falciparum K1 by automated image mining based cytological profiling assay
Type: functional, organism-based
Procedure, shortened: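 Parasite cultures in 384-well format, read by automated imaging. Infected erythrocytes detected by DAPI nuclear staining against WGA-AlexaFluor 488 host-cell stain, and viability by Mitotracker Red CMXRos. Total culture parasitaemia quantified. EC50 given as mean±SD of two independent experiments, each in duplicate.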

SMILES | pEC50
COc1ccc(CO[C@@H]([C@H](COS(C)(=O)=O)N=[N+]=[N-])[C@H](OCc2ccc(OC)cc2)c2cnc(N(C)C)nc2)cc1 | 5.18
COc1ccc(CO[C@H]([C@H](COC(c2ccccc2)(c2ccccc2)c2ccccc2)N=[N+]=[N-])[C@H](OCc2ccc(OC)cc2)c2cnc(N(C)C)nc2)cc1 | 6.78
COc1ccc(CO[C@H]([C@H](O)COC(c2ccccc2)(c2ccccc2)c2ccccc2)[C@H](OCc2ccc(OC)cc2)c2cnc(N(C)C)nc2)cc1 | 6.25
COc1ccc(CO[C@@H]([C@H](OCc2ccc(OC)cc2)c2cnc(N(C)C)nc2)[C@@H](COC(c2ccccc2)(c2ccccc2)c2ccccc2)OS(C)(=O)=O)cc1 | 6.70
COc1ccc(CO[C@H]([C@H](OCc2ccc(OC)cc2)c2cnn(C)c2)[C@@H](COC(c2ccccc2)(c2ccccc2)c2ccccc2)OS(C)(=O)=O)cc1 | 6.80
COc1ccc(CO[C@H]([C@H](OCc2ccc(OC)cc2)c2cnc(N(C)C)nc2)[C@@H](CO)OS(C)(=O)=O)cc1 | 5.30
COc1ccc(CO[C@H]([C@H](O)COC(c2ccccc2)(c2ccccc2)c2ccccc2)[C@H](OCc2ccc(OC)cc2)c2cnn(C)c2)cc1 | 6.32
